This is one part of a sample in which hits are shown more often than they occur.
V-ATPase pH – regulators of yeast V-ATPase proton pumping, primary screen, pHLuorin cytosolic pH fluorescence. AID 504577, 2011. actives 0.37% (n = 350,000). response, % at 10 µM. S. cerevisiae; in the data active = response mostly above about 7.3%, no sharp cut-off; inactive = mostly below about 5.4%; note: actives read high
UPR CHOP act – activators of apoptotic CHOP UPR arm, primary screen, cell-based, CHO-CHOP luciferase reporter, luminescence, uHTS | actives 0.34% (n = 330,000) | activation, % at 10 µM | UPR activation; percent of tunicamycin response over DMSO baseline | AID 449763, 2010;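 active = at 10 µM dose, activation of 40% or more, normalized to positive control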
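Test system: CHO-CHOP cells, stable luciferase reporter of PERK-eIF2a-CHOP signalling | Quantity: 500 CHO-CHOP cells per well | Buffer or medium: F12 plus 10% serum | Compound dosing: 10 µM single point, 0.5% DMSO | Schedule: 6 h compound treatment, 37 °C | Signal: Luciferase luminescence | Control set: Tunicamycin high control, DMSO low control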
XBP1 UPR activ – activators of adaptive XBP1 UPR arm, primary screen, cell-based, CHO-XBP1 luciferase reporter, luminescence, uHTS; IRE1-XBP1 UPR activation; percent of tunicamycin response, DMSO as zero; activation, % at 20 µM; actives 0.33% (n = 330,000); AID 463104, 2010;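 active = versus positive control, 20 µM dose yields 30% or more activation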
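Material – CHO cell line with stable XBP1 luciferase reporter · Buffer or medium – F12 plus 10% FBS · Compound – single point, 20 µM final compound, 1% DMSO · Schedule – 16-18 h cell attachment at 37 °C, then 6 h compound exposure · Signal – Steady-Glo luminescence read · Benchmarks – high control tunicamycin 10 µg/mL final, low control DMSO vehicle only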
Tb MetRS inh – T. brucei MetRS inhibitors, primary screen, biochemical, luminescence; purified T. brucei MetRS, ATP depletion, Kinase-Glo luminescence; inhibition, % at 11.9 µM; methionyl-tRNA synthetase (Trypanosoma brucei brucei); AID 624268, 2012; actives 0.4% (n = 360,000);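 active = inhibition above a per-plate cutoff of the control wells' mean inhibition plus 3 SD, cut at about 5.5% in these data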
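Dosing: 11.9 µM compound single dose, 0.9% DMSO; Assay system: purified T. brucei MetRS enzyme; Measured by: Kinase-Glo luciferase luminescence reporting remaining unconsumed ATP; Schedule: 15 min plus 2 h at 25 °C.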
CHOP inh – inhibitors of CHOP promoter induction, primary screen, cell-based, unfolded protein response, luciferase reporter. CHO-K1 CHOP-promoter luciferase, tunicamycin-induced, 15-18 h. AID 2732, 2010. inhibition, % at 10 µM. actives 3.8% (n = 220,000);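 active = compounds that reduced the stress-induced luciferase reporter signal by more than about 70% of percent inhibition, limit read from the data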
A number is an active result; - = inactive; . = no result shown.

SMILES | V-ATPase pH | UPR CHOP act | XBP1 UPR activ | Tb MetRS inh | CHOP inh
COc1ccc(-c2nc(NC(=O)C3CCN(c4nc5ccccc5o4)CC3)sc2C)cc1 | . | - | - | - | 78
Cc1ccc2c(c1)c1ccc3c(c1n2C)C(=O)C=CC3=O | - | - | - | - | 106
Cn1c(COc2ccccc2O)[n+](C)c2ccccc21 | - | - | - | - | .
Cc1cnc(NC(=O)CSc2ncc(-c3ccccc3)n2Cc2ccco2)s1 | - | - | - | - | 73
CNc1nc(-c2ccccc2)nnc1C(F)(F)F | - | - | - | - | -
COc1ccc2[nH]c3nc(SCC(=O)Nc4cccc(NC(C)=O)c4)nnc3c2c1 | - | - | - | - | .
O=C(NCc1ccc2c(c1)OCO2)c1ccc(CSCc2ccc(Cl)cc2)o1 | - | - | - | - | -
CCCCCCC1CC(CCC(=O)Nc2ccc([N+](=O)[O-])cc2)C(=O)O1 (stereo not drawn) | - | - | - | - | 84
CCN(CC)c1c(C)nc2ccc(C(=O)N3CCN(C(=O)c4ccco4)CC3)cn12 | . | . | . | - | .
NC(=O)NC(=O)CC1S/C(=N/N=C2/NC(=O)CS2)NC1=O (stereo not drawn) | - | - | - | - | -
Cc1ccc(S(=O)(=O)c2c(N)n(Cc3ccco3)c3nc4ccccc4nc23)cc1 | - | - | - | - | 74
O=C(N[C@@H]1CCC(=O)N(CC[C@H](Oc2ccccc2)c2ccccc2)CC1)OCc1ccccc1 | - | - | - | - | .
N#CC1=C(N)Nc2nc3ccccc3n2C1c1ccc(Cl)cc1 (stereo not drawn) | - | - | - | - | 90
CN1CCN(/N=C/c2ccc(N(C)c3ccccc3)cc2)CC1 | - | - | - | - | -
O=C(O)CCSc1nnc(-c2ccc3c(c2)OCO3)o1 | - | - | - | - | 86
Cc1cc2ccccc2c(=O)n1CC(=O)NCC(=O)N1CCN(c2ccccc2F)CC1 | - | - | - | - | -
CCN(CC)S(=O)(=O)c1cccc(-c2n[nH]c(=S)n2/N=C/c2ccc(Br)cc2)c1 | - | - | - | - | 90
CC(C)(C)C1CCc2[nH]c3ccccc3c(=O)c2C1 (stereo not drawn) | - | - | - | - | -
O=C(O)CSc1c(-c2ccccc2)[nH]c2ccccc12 | 17 | - | - | - | -
O=C(CSc1nnnn1-c1ccc2c(c1)OCCO2)Nc1nc2c(s1)CCCC2 | - | - | - | - | 87
CCOC(=O)c1sc(NC(=O)c2cccc(S(=O)(=O)N3CCc4ccccc43)c2)c(C#N)c1C | - | - | - | - | 95
COc1ccc(NC(=O)Nc2c(SC)nsc2SC)cc1 | - | - | - | - | -
COc1ccc(N2CCN(C(=O)COC(=O)CCS(=O)(=O)c3ccc(C)cc3)CC2)cc1 | 15.0 | - | - | - | .
Cc1ccc2c(c1)c(C)c(C)n2CC(O)CN1CCCCC1C (stereo not drawn) | - | - | - | - | -
S=C(NNc1nc(Nc2ccccc2)nc(N2CCCCC2)n1)NC1CCCCC1 | - | - | - | - | 83
SMILES | V-ATPase pH | UPR CHOP act | XBP1 UPR activ | Tb MetRS inh | CHOP inh
Nc1ccccc1NC(=O)c1ccccc1 | - | - | - | - | -
Cn1c(/C(C#N)=C(\O)COc2ccc3ccccc3c2)nc2ccccc21 | - | - | - | - | 93
OC(CSc1c(Cl)cccc1Cl)CN1CCN(c2ccc(F)cc2)CC1 (stereo not drawn) | - | - | - | - | 88
CCC1CO/C(=C(\C(Cl)=C(Cl)Cl)[N+](=O)[O-])N1 (stereo not drawn) | - | - | - | - | 79
Cc1ccccc1CSc1nc2n(n1)C(c1cccs1)C1=C(CCCC1=O)N2 (stereo not drawn) | - | - | - | - | 78
O=[N+]([O-])c1ccc(-c2nc(NCc3ccccc3)c3ccccc3n2)cc1 | - | - | - | - | 90
CC(=O)Nc1ccc(SC[C@H](Cc2ccccc2)N2CC[C@@H](C(C)(C)C)CCC2=O)cc1 | - | - | - | - | .
CC1(C)CNc2cc([N+](=O)[O-])ccc2S1 | - | - | - | - | 85
CC1CCCC(=NNC(=O)C2COc3ccccc3O2)C1 (stereo not drawn) | - | - | - | - | .
O=C(CSc1ncc(C(=O)O)n1-c1ccc(F)cc1)NCc1ccc2c(c1)OCO2 | - | - | - | - | -
Nc1nc(Cl)cc(N2CCC(c3cc(-c4ccc(Cl)cc4Cl)n[nH]3)CC2)n1 | - | - | - | 21 | 89
C[C@H](CO)N1C[C@H](C)[C@@H](CN(C)Cc2ccc(-c3ccccc3)cc2)OCc2cnnn2CCCC1=O | - | . | . | - | .
CN(C)CCNc1ncnc2c1ncn2[C@H]1CN(Cc2ccc(-c3ccccc3)cc2)C[C@@H](CO)O1 | . | . | . | - | .
CC1OC(OC2C(OC3C(O[C@H]4CC[C@]5(C)C6C=C[C@]78OC[C@@]9(CC[C@@H](C)[C@H](C)C97)[C@H](O)C[C@@]8(C)[C@]6(C)CC[C@H]5C4(C)C)OC(C)C(O)C3O)OC(CO)C(O)C2O)C(O)C(O)C1O (stereo partly drawn) | . | . | . | . | 101
Cc1ccc(NC(=O)Nc2nnc(Cc3ccc([N+](=O)[O-])cc3)s2)cc1C | - | - | - | - | -
CNC(=O)CN1C(=O)C2C3C=CC(C3)C2C1=O (stereo not drawn) | - | - | - | - | 77.9
CN(Cc1c(F)cccc1Cl)C(=O)CNC(=O)c1sc2ccccc2c1Cl | - | - | - | - | .
CSC1=C(C#N)C(c2ccc(C(C)C)cc2)CC(=O)N1 (stereo not drawn) | - | - | - | - | 73
Cc1ccc2nc(SCC(=O)NCc3cccs3)[nH]c2c1 | - | - | - | - | -
C=CC(=O)NCCCc1cc(C(C)(C)C)c(O)c(C(C)(C)C)c1 | - | - | - | - | -
O=C(O)Cc1c[nH]c2ccccc12 | - | - | - | - | .
CC1(C)CC(=O)C2=C(C1)OC1=C(C2)C(=O)CC(C)(C)C1 | 146 | - | - | - | -
CC1Sc2ccc(C(=O)N(CCc3ccccc3)Cc3ccccc3)cc2NC1=O (stereo not drawn) | - | . | . | - | .
Cc1cc(/C=C2/SC(=S)N(c3ccc([N+](=O)[O-])cc3)C2=O)c(C)n1-c1cccnc1 | - | - | - | - | 71
Cc1nc2ccccc2c(=O)[nH]1 | - | - | - | - | -
Cc1c(-c2nc(N)nc(Nc3ccccc3F)n2)oc2ccccc12 | - | - | - | - | 71
O=C(Oc1coc(CSc2ncccn2)cc1=O)c1ccccc1[N+](=O)[O-] | - | - | - | - | -
Cc1ccc(C)c(N2CCN(C(=S)Nc3ccc4nc(N5CCOCC5)cc(C)c4c3)CC2)c1 | - | - | - | - | -
CC(C)(Sc1cc(C(C)(C)C)c(O)c(C(C)(C)C)c1)Sc1cc(C(C)(C)C)c(O)c(C(C)(C)C)c1 | - | - | - | - | -
OC(CCN1CC2CCC(CC2)C1)(Cc1ccccc1)c1ccco1 (stereo not drawn) | - | . | . | - | .

Screening data from PubChem.
